F508del corr: correctors of CFTR F508del function in bronchial epithelial cells. CFBE cells, YFP halide quenching; stimulated with forskolin plus potentiator P3; % fluorescence drop versus neutral controls. 350,000 tested, 0.36% active. activity (quench increase), % at 7.58 µM;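 active = mean added fluorescence quench of at least 8% versus neutral control, with both replicates also reaching 8%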;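 note: cells transiently co-express mutant CFTR-F508del with the halide-sensitive YFP; corrector assay measuring rescue of mutant channel to the surface after 24 h compound exposure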
MC4R ag barr: agonists of human melanocortin 4 receptor (MC4R) beta-arrestin. 360,000 tested, 0.98% active. activation, % at 8.9 µM. P32245. U2OS MC4R beta-arrestin complementation, luminescence; percent of melanotan II response, DMSO zero;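 active = activation above a per-plate cutoff, the mean activation of sample wells on that plate plus 3 SD, cut at about 8% in these data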
Target sequence (P32245 whole entry, looked up): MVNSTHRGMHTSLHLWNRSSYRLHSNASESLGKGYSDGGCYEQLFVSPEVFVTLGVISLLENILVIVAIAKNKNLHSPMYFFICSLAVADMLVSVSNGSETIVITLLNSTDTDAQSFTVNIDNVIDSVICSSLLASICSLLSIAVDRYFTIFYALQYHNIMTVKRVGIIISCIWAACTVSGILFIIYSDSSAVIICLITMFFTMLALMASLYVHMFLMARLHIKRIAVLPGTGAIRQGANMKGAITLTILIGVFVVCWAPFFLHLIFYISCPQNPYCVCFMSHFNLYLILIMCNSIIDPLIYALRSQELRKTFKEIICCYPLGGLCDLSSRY
SMARCA2 act: increases SMARCA2 function in MMTV reporter cells; activation, % at 9.1 µM; MG213 cells, MMTV-luciferase reporter, dexamethasone, overnight; 370,000 tested, 1% active; in the data active = activation above about 7.8%;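 note: 0% = vehicle wells and 100% = reference activator wells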
MC4R antag cAMP: antagonists of human melanocortin 4 receptor (MC4R); MC4R-expressing cells, MTII-stimulated cAMP, LANCE TR-FRET; inhibition, % at 6.5 µM; 360,000 tested, 0.48% active; AID 540295;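 active = inhibition above its plate's cutoff, the mean of tested wells on that plate plus 3 SD, cut at about 29% in these data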;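 note: 0% = Melanotan II alone and 100% = Melanotan II plus saturating MCL0020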
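system = U2OS cells with stable human MC4R expression | also added = Melanotan II challenge after compound preincubation | dosing = one concentration, 6.5 µM nominal | incubation = compound 30 min, challenge 1 h, detection 1 h | measured by = TR-FRET with Eu-cAMP and labeled anti-cAMP, 671 nm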
* = called active by the depositor; · = no result shown; ! = not active in a repeat. Shown are actives, neighbours in structure and some others; about 2.1% of the full set was active somewhere.

SMILES | F508del corr | MC4R ag barr | SMARCA2 act | MC4R antag cAMP
C[C@@H]1CN([C@H](C)CO)C(=O)Cc2cc(NS(=O)(=O)c3ccccc3)ccc2O[C@@H]1CN(C)Cc1ccc(C(=O)Nc2ccccc2N)cc1 | 3 | · | · | ·
CN1C(=O)C2(Oc3ccccc3C3CC(c4ccccc4)=NN32)c2ccccc21 (configuration not stated) | · | 2 | · | -2
CN(CC(=O)NCCc1ccc(F)cc1)Cc1cccs1 | 2 | 0 | 7.8* | -1
Cc1ccc(-n2nc3ccc(NC(=O)c4cccc([N+](=O)[O-])c4C)cc3n2)cc1 | · | 8.9* | -2 | 26
O=C(c1ccccc1)N1C[C@@H]2[C@H](c3ccccc31)[C@@H](CO)N2C(=O)c1cccc(F)c1 | -1 | · | · | ·
CC(=Nc1cccc(C)c1)c1sc2ccccc2c1O | · | 3 | 7.9* | 21
O=C(Nc1ccc2c(c1)[C@H]1C[C@@H](CC(=O)N3CCCCC3)O[C@H](CO)[C@H]1O2)C1CCC1 | -1 | · | · | ·
Cc1ccccc1OCC(=O)Nc1cccc(Cl)c1C | -1 | 8.6* | 0 | 4
Cc1ccc(S(=O)(=O)Nc2ccc3c(c2)C(=O)N([C@H](C)CO)C[C@@H](C)[C@H](CN(C)Cc2ccncc2)OCCCC[C@@H](C)O3)cc1 | 0 | · | · | ·
C[C@@H]1CCCCO[C@@H](CN(C)Cc2ccccc2)[C@@H](C)CN([C@H](C)CO)C(=O)c2cc(NC(=O)c3ccncc3)ccc2O1 | 3 | · | · | ·
CCCCCCCCCC[n+]1cccc2c3ccccc3ccc21 | -8 | 49* | -11 | -17
C[C@H]1CN([C@@H](C)CO)S(=O)(=O)c2ccc(C#Cc3ccc(F)cc3)cc2O[C@H]1CN(C)C(=O)NC1CCCCC1 | 10* | · | · | ·
CC(=O)Nc1ccc(/C=C/c2nc3ccccc3o2)cc1 | 2 | -1 | 3 | 2
Cc1ccc(-c2ccc(=O)n(CC(=O)N3CCN(c4cc(Cl)ccc4C)CC3)n2)cc1 | 2 | 8.5* | 4 | 11
COc1ccccc1N1CCN(/N=C/C=C\c2ccccc2[N+](=O)[O-])CC1 | 15* | 0 | 1 | -7
CN(Cc1ccccc1)S(=O)(=O)c1ccc(NC(=S)NC(=O)C2CCCC2)cc1 | 14* | -1 | -3 | -8
CC(=O)Nc1cc(-c2cccc(C(=O)NCCO)c2)cn2c(-c3ccc(F)cc3)cnc12 | 1 | 3 | -1 | 23
CC(=O)c1ccc(NC(=O)c2cccc(NC(=O)c3ccccc3)c2)cc1 | -2 | 8.4* | 3 | 1
COc1cc(NC(=O)c2cccnc2)ccc1-c1cc2ccccc2oc1=O | 1 | · | 2 | ·
CN1C(=CC=C2C=C(I)C(=O)C(I)=C2)C(C)(C)c2ccccc21 | 9.6* | -3 | 0 | -1
O=C(c1cccnc1)N1C[C@H]2[C@@H](c3ccccc31)[C@@H](CO)N2CC1CCCCC1 | 0 | · | · | ·
CC(C)CC1Nc2ncnc(N3CCN(c4ccccn4)CC3)c2N(Cc2ccc(Br)cc2)C1=O (configuration not stated) | 8.3* | -2 | -3 | 8
COc1ccc(OC)c(Nc2nc(-c3sc(NC(=O)C(C)(C)C)nc3C)cs2)c1 | 8.0* | 0 | -1 | 7
Cc1nn(Cc2ccccc2Cl)c(C)c1C(=O)NCc1ccco1 | · | 0 | -1 | 10
Cn1nc(C(=O)Nc2nc3ccccc3[nH]2)c2ccccc2c1=O | · | 2 | 16* | 19
SMILES | F508del corr | MC4R ag barr | SMARCA2 act | MC4R antag cAMP
COc1ccccc1-c1cc(C(=O)Nc2cccnc2Cl)no1 | -2 | 8 | 3 | 21
O=[N+]([O-])c1ccccc1NCCNS(=O)(=O)c1ccc(Cl)cc1 | · | 1 | 0 | 14
O=C(OCn1ncc(Br)c(Br)c1=O)c1ccc(F)cc1 | · | 0 | · | 47*
Cc1ccc(C)c(NC(=O)CSc2nccn2Cc2ccco2)c1 | 2 | -3 | 4 | -2
COc1ccc2c3c(n(C)c2c1)[C@H](CO)N(C(=O)C1CC1)CC31CCN(Cc2cccc(F)c2)CC1 | 15* | · | · | ·
CCCCCCCN(C(=O)CCl)c1cccc(C)c1 | · | 9.0* | -12 | 4
CCCN(C)C[C@H]1Oc2ncc(C#Cc3ccc(OC)cc3)cc2C(=O)N([C@H](C)CO)C[C@H]1C | 2 | · | · | ·
CC(C)NC(=O)N(C)C[C@H]1Oc2c(NC(=O)C3CC3)cccc2C(=O)N([C@H](C)CO)C[C@H]1C | -2 | · | · | ·
CCC(=O)Nc1ccc(NC(=O)CCc2ccccc2)cn1 | 2 | -1 | -2 | 20
Cc1occc1C(=O)N/N=C/c1ccc(-c2ccccc2)cc1 | 1 | 1 | 7 | 8
CC(C)NC(=O)N(C)C[C@@H]1OCCCC[C@@H](C)Oc2ccc(NS(=O)(=O)c3ccc(Cl)cc3)cc2C(=O)N([C@@H](C)CO)C[C@@H]1C | -1 | · | · | ·
CCC(=O)Nc1ccc2c(c1)C(=O)N(C)[C@@H]1CC[C@H](CC(=O)O)O[C@H]1CO2 | -4 | · | · | ·
COc1ccc(C(=O)/C=C/C(=O)N(Cc2ccccc2OC)C(C(=O)NC2CCCCC2)c2ccncc2)c(O)c1 (configuration not stated) | · | 4 | -2 | 15
NC1(C(=O)O)CC1 | 17* | 0 | -4 | 4
C=CCN=c1scc(-c2ccccc2)n1/N=C/c1ccccn1 | 8.4*! | 2 | -1 | 2
COc1ccc2c3c(n(C)c2c1)[C@H](CO)N(Cc1nccs1)CC31CN(C(=O)CN(C)C)C1 | 1 | · | · | ·
CC(=O)N(C)C[C@@H]1Oc2cc(C#Cc3ccc(F)cc3)ccc2S(=O)(=O)N([C@H](C)CO)C[C@@H]1C | 8.0* | · | · | ·
COc1ccc(C(C(=O)NC2CCCCC2)N(C(=O)CCl)c2ccc(Cl)cc2)cc1 (configuration not stated) | · | 13* | · | 20
Cc1ccc(Cn2c(=O)c3ccccc3n3nc(C)cc23)cc1 | 2 | 8.2* | -2 | 0
O=C(Nc1cccnc1Cl)c1cc(-c2cccc(O)c2)on1 | 2 | 12* | 3 | 6
Cc1ccnc2c1ccc1cccnc12 | 9.4* | -4 | 4 | 6
CCOC(=O)C(C)(C)Sc1ncnc2nc[nH]c12 | · | 0 | -3 | 13
O=c1[nH]nc(Cc2ccc(-c3ccccc3Cl)o2)c2ccccc12 | · | 8.9* | -1 | -2
COc1ccc(C(=O)Nc2ccc(S(=O)(=O)Nc3nccc(C)n3)cc2)cc1 | 0 | -2 | 2 | 9
C/C=C/c1ccc2c(c1)O[C@@H](CN(C)CC1CCCC1)[C@H](C)CN([C@H](C)CO)S2(=O)=O | -2 | · | · | ·
Cc1ccc(C(=O)CN2/C(=C(\O)c3ccccc3)C(=O)c3ccccc3S2(=O)=O)c(C)c1 | · | 12* | · | -3
COc1ccc(CNC(=O)/C=C/c2cc3c(cc2Br)OCO3)cc1 | · | 8.5* | 2 | -5

From PubChem BioAssay
